According to ChEMBL document CHEMBL2177069, “Novel peptidomimetic compounds containing redox active chalcogens and quinones as potential anticancer agents” (Eur J Med Chem, 2012):

Legend:
Saccharomyces cerevisiae [1] = assay: Growth inhibition of COX17-deficient Saccharomyces cerevisiae YLL009C mutant at 20 ug/disc after 24 to 48 hrs by agar diffusion assay; format: functional; details: read-out: DIZ
Procedure, shortened: (§1)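 S. cerevisiae deletion mutants or wild type grown on YPD, seeded into liquid agar medium at an optical density of 0.1. 6 mm paper discs soaked with methanolic compound solution were placed on the plates and incubated at 30 °C. Growth was checked after 1 and 2 days, and the inhibition zone diameter was recorded in mm.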

A498 [2] = assay: Cytotoxicity against human A498 cells; format: functional
DU-145 = assay: Cytotoxicity against human DU145 cells; format: functional
A498 [3] = assay: Cytotoxicity against human A498 cells after 24 hrs by MTT assay; format: functional, cell-based; details: A498, 24 h
Procedure, shortened: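 MTT assay. Cells were seeded at 50,000 cells/mL in medium with 10% fetal calf serum and grown for two days at 37 °C, 10% CO2. Serial dilutions of compound were then added for 24 h. MTT was added (final 0.5 mg/mL) for 2 h, and the formazan was pelleted, washed, dissolved in isopropanol with 0.4% HCl and read at 590 nm. IC50 is the concentration giving 50% of untreated-control absorbance, taken from dose-response curves; mean of two parallel experiments.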

Saccharomyces cerevisiae [4] = assay: Growth inhibition of SOD1-deficient Saccharomyces cerevisiae YJR104C mutant at 20 ug/disc after 24 to 48 hrs by agar diffusion assay; format: functional; details: read-out: DIZ; procedure, shortened: as §1
SK-MEL-5 = assay: Cytotoxicity against human SK-MEL-5 cells; format: functional
T47D = assay: Cytotoxicity against human T47D cells; format: functional
SR = assay: Cytotoxicity against human SR cells; format: functional
SK-MEL-2 = assay: Cytotoxicity against human SK-MEL-2 cells; format: functional
SW-620 = assay: Cytotoxicity against human SW620 cells; format: functional
OVCAR-3 = assay: Cytotoxicity against human OVCAR3 cells; format: functional
OVCAR-8 = assay: Cytotoxicity against human OVCAR8 cells; format: functional
[5] = Cytotoxicity against human 786-O cells; format: functional
Saccharomyces cerevisiae [6] = assay: Growth inhibition of POS5-deficient Saccharomyces cerevisiae YPL188W mutant at 20 ug/disc after 24 to 48 hrs by agar diffusion assay; format: functional; details: read-out: DIZ; procedure, shortened: as §1
Saccharomyces cerevisiae [7] = assay: Growth inhibition of WSC4-deficient Saccharomyces cerevisiae YHL028W mutant at 20 ug/disc 24 to 48 hrs by agar diffusion assay; format: functional; details: read-out: DIZ; procedure, shortened: as §1
UACC-62 = assay: Cytotoxicity against human UACC62 cells; format: functional
SNB-75 = assay: Cytotoxicity against human SNB75 cells; format: functional
MCF7 = assay: Cytotoxicity against human MCF7 cells; format: functional
SK-OV-3 = assay: Cytotoxicity against human SKOV3 cells; format: functional
SF-295 = assay: Cytotoxicity against human SF295 cells; format: functional
PC-3 = assay: Cytotoxicity against human PC3 cells; format: functional
Saccharomyces cerevisiae [8] = assay: Growth inhibition of GTT2-deficient Saccharomyces cerevisiae YLL060C mutant at 20 ug/disc after 24 to 48 hrs by agar diffusion assay; format: functional; details: read-out: DIZ; procedure, shortened: as §1
LOX IMVI = assay: Cytotoxicity against human LOXIMVI cells; format: functional
Saccharomyces cerevisiae [9] = assay: Growth inhibition of RCK1-deficient Saccharomyces cerevisiae YGL158W mutant at 20 ug/disc after 24 to 48 hrs by agar diffusion assay; format: functional; details: read-out: DIZ; procedure, shortened: as §1
HCC 2998 = assay: Cytotoxicity against human HCC2998 cells; format: functional
NCI/ADR-RES = assay: Cytotoxicity against human NCI/ADR-RES cells; format: functional
MOLT-4 = assay: Cytotoxicity against human MOLT4 cells; format: functional
COLO 205 = assay: Cytotoxicity against human COLO205 cells; format: functional
HT-29 = assay: Cytotoxicity against human HT-29 cells; format: functional
RPMI-8226 = assay: Cytotoxicity against human RPMI8226 cells; format: functional
HL-60 = assay: Cytotoxicity against human HL60 cells; format: functional
SN12C = assay: Cytotoxicity against human SN12C cells; format: functional
Saccharomyces cerevisiae [10] = assay: Growth inhibition of GSH2-deficient Saccharomyces cerevisiae YOL049W mutant at 20 ug/disc after 24 to 48 hrs by agar diffusion assay; format: functional; details: read-out: DIZ; procedure, shortened: as §1
SF-539 = assay: Cytotoxicity against human SF539 cells; format: functional
IGROV-1 = assay: Cytotoxicity against human IGROV1 cells; format: functional
A549 = assay: Cytotoxicity against human A549 cells; format: functional
Malme-3M = assay: Cytotoxicity against human MALME-3M cells; format: functional
MDA-MB-468 = assay: Cytotoxicity against human MDA-MB-468 cells; format: functional
OVCAR-5 = assay: Cytotoxicity against human OVCAR5 cells; format: functional
OVCAR-4 = assay: Cytotoxicity against human OVCAR4 cells; format: functional
SF-268 = assay: Cytotoxicity against human SF268 cells; format: functional

`CC1=C([Se]CC(OC(=O)[C@@H](CO)NC(=O)OC(C)(C)C)C(=O)NCCCCCC(=O)OCc2ccccc2)C(=O)c2ccccc2C1=O` (stereo partly specified) gave a zone of inhibition at 20 µg/disc (Saccharomyces cerevisiae [1]) of 0 mm, a GI50 (A498 [2]) of 2040 nM and an LC50 (50% lethal concentration) (A498 [2]) of 45.7 µM. The TGI (A498 [2]; read-out: pTGI (converted)) was 5.89 µM, the GI50 (DU-145) was 1820 nM and the LC50 (DU-145) was 5.89 µM. The TGI (DU-145; read-out: pTGI (converted)) was 3.24 µM, the IC50 (A498 [3]) was 5 µM and the zone of inhibition at 20 µg/disc (Saccharomyces cerevisiae [4]) was 17 mm. It also gave a GI50 (SK-MEL-5) of 1580 nM, an LC50 (SK-MEL-5) of 5.5 µM and a TGI (SK-MEL-5; read-out: pTGI (converted)) of 2950 nM. It also gave a GI50 (T47D) of 1620 nM, an LC50 (T47D) of 9.55 µM and a TGI (T47D; read-out: pTGI (converted)) of 3.98 µM. For the same compound, the GI50 (SR) was 1580 nM, the LC50 (SR) was greater than 100 µM and the TGI (SR; read-out: pTGI (converted)) was 6.61 µM. It also gave a GI50 (SK-MEL-2) of 2240 nM, an LC50 (SK-MEL-2) of 7.41 µM and a TGI (SK-MEL-2; read-out: pTGI (converted)) of 4.07 µM. It also gave a GI50 (SW-620) of 1740 nM, an LC50 (SW-620) of 6.17 µM and a TGI (SW-620; read-out: pTGI (converted)) of 3.24 µM. It also gave a GI50 (OVCAR-3) of 1780 nM, an LC50 (OVCAR-3) of 5.62 µM and a TGI (OVCAR-3; read-out: pTGI (converted)) of 3.16 µM. It also gave a GI50 (OVCAR-8) of 1820 nM, an LC50 (OVCAR-8) of 6.17 µM and a TGI (OVCAR-8; read-out: pTGI (converted)) of 3.39 µM. The GI50 ([5]; 786-0) was 2090 nM, the LC50 ([5]; 786-0) was 6.03 µM and the TGI ([5]; 786-0, read-out: pTGI (converted)) was 3.55 µM. For the same compound, the zone of inhibition at 20 µg/disc (Saccharomyces cerevisiae [6]) was 0 mm, the zone of inhibition at 20 µg/disc (Saccharomyces cerevisiae [7]) was 0 mm and the GI50 (UACC-62) was 1700 nM. The LC50 (UACC-62) was 5.62 µM, the TGI (UACC-62; read-out: pTGI (converted)) was 3.09 µM and the GI50 (SNB-75) was 1290 nM. The LC50 (SNB-75) was 5.01 µM, the TGI (SNB-75; read-out: pTGI (converted)) was 2570 nM and the GI50 (MCF7) was 1620 nM. It also gave an LC50 (MCF7) of 7.08 µM, a TGI (MCF7; read-out: pTGI (converted)) of 3.39 µM and a GI50 (SK-OV-3) of 1290 nM. The LC50 (SK-OV-3) was 5.13 µM, the TGI (SK-OV-3; read-out: pTGI (converted)) was 2570 nM and the GI50 (SF-295) was 324 nM. It also gave an LC50 (SF-295) of 30.9 µM, a TGI (SF-295; read-out: pTGI (converted)) of 1510 nM and a GI50 (PC-3) of 1230 nM. For the same compound, the LC50 (PC-3) was 5.37 µM, the TGI (PC-3; read-out: pTGI (converted)) was 2570 nM and the zone of inhibition at 20 µg/disc (Saccharomyces cerevisiae [8]) was 12 mm. For the same compound, the GI50 (LOX IMVI) was 1860 nM, the LC50 (LOX IMVI) was 7.41 µM and the TGI (LOX IMVI; read-out: pTGI (converted)) was 3.72 µM. It also gave a zone of inhibition at 20 µg/disc (Saccharomyces cerevisiae [9]) of 0 mm, a GI50 (HCC 2998) of 2000 nM and an LC50 (HCC 2998) of 6.17 µM. For the same compound, the TGI (HCC 2998; read-out: pTGI (converted)) was 3.47 µM, the GI50 (NCI/ADR-RES) was 2040 nM and the TGI (NCI/ADR-RES; read-out: pTGI (converted)) was 3.89 µM. It also gave a GI50 (MOLT-4) of 1380 nM, an LC50 (MOLT-4) greater than 100 µM and a TGI (MOLT-4; read-out: pTGI (converted)) of 4.9 µM. It also gave a GI50 (COLO 205) of 1820 nM, a CC50 (COLO 205; read-out: pLC50 (the source's name) (converted)) of 6.17 µM and a TGI (COLO 205; read-out: pTGI (converted)) of 3.31 µM. It also gave a GI50 (HT-29) of 2140 nM, an LC50 (HT-29) of 7.24 µM and a TGI (HT-29; read-out: pTGI (converted)) of 3.98 µM. For the same compound, the GI50 (RPMI-8226) was 2190 nM, the LC50 (RPMI-8226) was greater than 100 µM and the TGI (RPMI-8226; read-out: pTGI (converted)) was 5.89 µM. For the same compound, the GI50 (HL-60) was 2040 nM, the LC50 (HL-60) was greater than 100 µM and the TGI (HL-60; read-out: pTGI (converted)) was 4.79 µM. For the same compound, the GI50 (SN12C) was 1950 nM, the LC50 (SN12C) was 6.61 µM and the TGI (SN12C; read-out: pTGI (converted)) was 3.63 µM. For the same compound, the zone of inhibition at 20 µg/disc (Saccharomyces cerevisiae [10]) was 0 mm, the GI50 (SF-539) was 1700 nM and the LC50 (SF-539) was 5.62 µM. It also gave a TGI (SF-539; read-out: pTGI (converted)) of 3.09 µM, a GI50 (IGROV-1) of 1780 nM and an LC50 (concentration killing 50% of cells) (IGROV-1) of 6.31 µM. For the same compound, the TGI (IGROV-1; read-out: pTGI (converted)) was 3.39 µM, the GI50 (A549) was 1380 nM and the LC50 (A549) was 6.92 µM. It also gave a TGI (A549; read-out: pTGI (converted)) of 3.09 µM, a GI50 (Malme-3M) of 2090 nM and an LC50 (Malme-3M) of 7.08 µM. The TGI (Malme-3M; read-out: pTGI (converted)) was 3.8 µM, the GI50 (MDA-MB-468) was 1480 nM and the LC50 (MDA-MB-468) was 6.76 µM. The TGI (MDA-MB-468; read-out: pTGI (converted)) was 3.16 µM, the GI50 (OVCAR-5) was 2090 nM and the LC50 (OVCAR-5) was 6.31 µM. It also gave a TGI (OVCAR-5; read-out: pTGI (converted)) of 3.63 µM, a GI50 (OVCAR-4) of 1550 nM and an LC50 (OVCAR-4) of 5.37 µM. The TGI (OVCAR-4; read-out: pTGI (converted)) was 2880 nM, the GI50 (SF-268) was 1860 nM and the LC50 (SF-268) was 5.75 µM. The TGI (SF-268; read-out: pTGI (converted)) was 3.24 µM.
